For assay [1], the target named is Amyloid-beta precursor protein (Homo sapiens) (UniProt P05067). Put plainly: Inhibition of amyloid beta (1-42) (unknown origin) aggregation at 20 uM after 48 hrs by thioflavin-T based fluorimetric assay relative to control. Summed up:
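HFIP-pretreated Aβ1–42 was resolubilised in 50 mM phosphate buffer, pH 7.4, and incubated at 37 °C for 48 h (50 μM final peptide) with or without compound at 20 μM. Samples were diluted into 50 mM glycine–NaOH, pH 8.0, containing thioflavin T and scanned for 300 s (ex 450/em 485 nm). Plateau values were averaged after subtracting ThT background.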

A short description of assay [2]: Antioxidant activity assessed as ratio of umol of trolox equivalent to umol of compound after 10 mins by oxygen radical absorbance capacity-fluorescein assay. In kind it is functional. The method, boiled down: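 Fluorescein 300 nM final was preincubated with antioxidant for 10 min at 37 °C, then AAPH was added to 12 mM final. Fluorescence (ex 485/em 535 nm) was read every 60 s for 4 h. Samples were run at […] against a Trolox calibration and an FL+AAPH blank in phosphate buffer. Results are expressed as Trolox equivalents, with mixtures in triplicate and ≥3 independent runs.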

Assay [3] concerns the target T1, Acetylcholinesterase (Electrophorus electricus, UniProt O42275). Nature of the assay: Inhibition of electric eel AChE using acetylthiocholine chloride as substrate preincubated for 15 mins prior to substrate addition by Ellman's method.
The nature of assay [4]: Antioxidant activity assessed as H2O2 scavenging activity at 100 uM after 72 hrs by spectrophotometric analysis. The assay is classed as functional. Summed up: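 Compound solution was added to H2O2 (0.1 mM) in 0.1 M phosphate buffer, pH 7.4, and incubated for 72 h at 37 °C. Phenol red (0.2 mg/mL) plus horseradish peroxidase (0.4 mg/mL) was added; after 15 min, 1 M NaOH was added and absorbance read at 610 nm. Percent H2O2 reduction = (A_H2O2 − A_sample)/A_H2O2 × 100, with the control holding acetone and no compound.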

Assay [5] in a line: Antioxidant activity assessed as H2O2 scavenging activity measured as compound remaining at 100 uM after 72 hrs by LC/MS analysis. The assay is classed as functional.
Assay [6] concerns the target T1, Acetylcholinesterase. Put plainly: Mixed-type inhibition of electric eel AChE using acetylthiocholine chloride as substrate by Lineweaver-Burk plot analysis. The method, boiled down: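 Electric eel AChE was pre-incubated with inhibitor at 37 °C for 15 min in 0.1 M phosphate buffer, pH 8.0, with DTNB, then substrate was added. Absorbance at 412 nm was followed at 60 s intervals at 37 °C. Reciprocal plots of initial velocity versus substrate concentration defined the inhibition type.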

Active and inactive are the calls of the source. No cut-off for these calls is given here.

T1 sequence (O42275 whole entry): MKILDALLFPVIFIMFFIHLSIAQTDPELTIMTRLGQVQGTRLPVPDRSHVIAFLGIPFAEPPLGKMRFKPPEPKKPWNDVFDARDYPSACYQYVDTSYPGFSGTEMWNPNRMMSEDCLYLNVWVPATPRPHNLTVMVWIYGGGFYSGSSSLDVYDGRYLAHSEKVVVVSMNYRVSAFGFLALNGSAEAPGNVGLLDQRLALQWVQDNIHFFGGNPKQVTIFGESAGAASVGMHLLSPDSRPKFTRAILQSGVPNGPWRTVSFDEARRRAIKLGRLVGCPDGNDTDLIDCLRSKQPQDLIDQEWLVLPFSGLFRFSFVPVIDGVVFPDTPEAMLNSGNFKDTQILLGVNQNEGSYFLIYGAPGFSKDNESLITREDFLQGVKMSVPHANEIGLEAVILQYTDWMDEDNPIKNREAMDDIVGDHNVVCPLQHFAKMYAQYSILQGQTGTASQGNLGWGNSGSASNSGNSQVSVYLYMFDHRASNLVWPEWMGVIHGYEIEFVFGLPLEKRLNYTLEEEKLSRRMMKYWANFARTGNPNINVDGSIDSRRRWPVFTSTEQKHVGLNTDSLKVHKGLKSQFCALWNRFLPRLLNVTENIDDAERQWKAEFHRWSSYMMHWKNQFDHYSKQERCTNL
Amyloid-beta precursor protein (Homo sapiens), sequence (P05067 whole entry): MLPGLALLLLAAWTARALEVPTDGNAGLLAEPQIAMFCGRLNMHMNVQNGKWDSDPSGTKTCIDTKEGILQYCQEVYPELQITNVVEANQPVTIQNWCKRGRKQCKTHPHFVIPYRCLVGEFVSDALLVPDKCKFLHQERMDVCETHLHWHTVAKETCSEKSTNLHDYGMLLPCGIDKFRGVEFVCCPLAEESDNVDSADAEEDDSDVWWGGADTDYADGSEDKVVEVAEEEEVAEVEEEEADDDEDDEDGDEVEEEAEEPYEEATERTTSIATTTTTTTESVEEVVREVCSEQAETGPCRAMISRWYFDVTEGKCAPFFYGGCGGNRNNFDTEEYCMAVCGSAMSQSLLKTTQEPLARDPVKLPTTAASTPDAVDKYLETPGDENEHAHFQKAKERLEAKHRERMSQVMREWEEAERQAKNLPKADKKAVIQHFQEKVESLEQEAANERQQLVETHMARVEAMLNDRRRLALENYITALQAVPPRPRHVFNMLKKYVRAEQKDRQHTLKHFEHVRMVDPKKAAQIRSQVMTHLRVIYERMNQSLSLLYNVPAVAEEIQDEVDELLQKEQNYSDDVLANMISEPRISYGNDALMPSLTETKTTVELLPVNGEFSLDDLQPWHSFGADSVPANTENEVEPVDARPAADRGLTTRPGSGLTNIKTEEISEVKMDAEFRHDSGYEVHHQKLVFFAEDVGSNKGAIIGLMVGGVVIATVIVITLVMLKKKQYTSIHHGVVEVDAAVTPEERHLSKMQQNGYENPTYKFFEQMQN

In the case of `COc1ccc2cc3[n+](cc2c1OCCSc1ccc(C)cc1)CCc1cc2c(cc1-3)OCO2`, the inhibition in assay [1] was found to be 70%. The Activity in assay [2] is 1.86 equiv. Further, on Acetylcholinesterase [3], the IC50 came out at 299 nM.

`COc1ccc2cc3[n+](cc2c1OCCCCCCSc1ccccc1)CCc1cc2c(cc1-3)OCO2`: the Activity in assay [2] is 0.77 equiv. The same molecule returned a concentration for half-maximal inhibition (IC50) against Acetylcholinesterase [3] of 972 nM.

In assay [1], `COc1ccc2cc3[n+](cc2c1OCCCCSc1ccccc1)CCc1cc2c(cc1-3)OCO2` displayed an inhibition of 69.1%. Besides, the Activity in assay [2] worked out at 0.95 equiv. In addition, the IC50 on Acetylcholinesterase [3] was 192 nM.

In the case of `COc1ccc2cc3[n+](cc2c1OCCSc1cccc(Cl)c1)CCc1cc2c(cc1-3)OCO2`, the Activity in assay [2] was found to be 0.47 equiv. Further, the IC50 against Acetylcholinesterase [3] worked out at 233 nM.

Regarding `COc1ccc2cc3[n+](cc2c1OCCSc1ccc(Cl)cc1)CCc1cc2c(cc1-3)OCO2`, the Activity in assay [2] came to 0.82 equiv. Moreover, the midpoint of inhibition at Acetylcholinesterase [3], the IC50, lay at 484 nM.

In assay [1], `COc1ccc2cc3[n+](cc2c1OCCSc1ccccc1C)CCc1cc2c(cc1-3)OCO2` gave an inhibition of 73.4%. Moreover, the result in assay [4] and in assay [5] was Active. In addition, the Activity in assay [2] is 1.11 equiv. Also, half-maximal inhibition on Acetylcholinesterase [3] (IC50) required 77 nM. The Ki on Acetylcholinesterase [6] came to 71 nM.

In turn, `COc1ccccc1SCCOc1c(OC)ccc2cc3[n+](cc12)CCc1cc2c(cc1-3)OCO2` displayed an inhibition in assay [1] of 76.8%. For the same molecule, in assay [2], the Activity turned out to be 1.94 equiv. Moreover, the midpoint of inhibition at Acetylcholinesterase [3], the IC50, lay at 151 nM.

As to `COc1ccc2cc3[n+](cc2c1OCCCCCSc1ccccc1)CCc1cc2c(cc1-3)OCO2`, in assay [2], the Activity was determined as 0.89 equiv. The midpoint of inhibition against Acetylcholinesterase [3], the IC50, lay at 543 nM.

As to `COc1ccc2cc3[n+](cc2c1OCCSc1ccccc1)CCc1cc2c(cc1-3)OCO2`, the inhibition in assay [1] is 70.4%. Besides, the Activity in assay [2] was 0.89 equiv. The IC50 on Acetylcholinesterase [3] is 177 nM.

As for `COc1ccc2cc3[n+](cc2c1OCCSc1ccccc1Cl)CCc1cc2c(cc1-3)OCO2`, the inhibition in assay [1] was 65.1%. For the same molecule, the Activity in assay [2] amounted to 0.75 equiv. The same molecule gave an IC50 at Acetylcholinesterase [3] of 42 nM. This molecule gave a Ki at Acetylcholinesterase [6] of 18 nM.

`Oc1ccc(/C=C/c2cc(O)cc(O)c2)cc1` showed an inhibition in assay [1] of 61.1%.

Regarding `COc1ccc2cc3[n+](cc2c1OCCSc1ccccc1F)CCc1cc2c(cc1-3)OCO2`, the inhibition in assay [1] turned out to be 73.3%. Further, the Activity in assay [2] was determined as 1.15 equiv. At Acetylcholinesterase [3], this molecule registered an IC50 of 87 nM.

In assay [1], `COc1ccc2cc3[n+](cc2c1OC)CCc1cc2c(cc1-3)OCO2` gave an inhibition of 35.5%. In addition, in assay [2], the Activity is 0.4 equiv.

The molecule `CCc1ccccc1SCCOc1c(OC)ccc2cc3[n+](cc12)CCc1cc2c(cc1-3)OCO2` returned an inhibition in assay [1] of 74.8%. Further, the Activity in assay [2] worked out at 1.01 equiv. The molecule further yielded an IC50 against Acetylcholinesterase [3] of 83 nM.

Molecule `COc1ccc2cc3[n+](cc2c1OCCSc1cccc(C)c1)CCc1cc2c(cc1-3)OCO2` had an inhibition in assay [1] of 72.3%. In addition, in assay [2], the Activity was 1.32 equiv. The same molecule yielded an IC50 against Acetylcholinesterase [3] of 207 nM.

`COc1ccc2cc3[n+](cc2c1OCCCSc1ccccc1)CCc1cc2c(cc1-3)OCO2`: in assay [1], the inhibition is 70.6%. In assay [2], the Activity stood at 0.94 equiv. Besides, at Acetylcholinesterase [3], the midpoint of inhibition, the IC50, lay at 257 nM.

The record behind these values is ChEMBL document CHEMBL2417460, “Synthesis and biological evaluation of berberine-thiophenyl hybrids as multi-functional agents: Inhibition of acetylcholinesterase, butyrylcholinesterase, and Aβ aggregation and antioxidant activity” (Bioorg Med Chem, 2013).
